Source: ChEMBL document CHEMBL4402547, “Synthesis and Pharmacological Characterization of Conformationally Restricted Retigabine Analogues as Novel Neuronal Kv7 Channel Activators” (J Med Chem, 2020)
The source made the active and inactive calls. The rule behind the calls is not given here.

What was measured:
[1] = molecular target: Voltage-gated potassium channel, KQT; KCNQ2(Kv7.2)/KCNQ3(Kv7.3) (Homo sapiens) (UniProt O43526+O43525); experiment: Activation of human Kv7.2/Kv7.3 expressed in CHO cells assessed as delta V at 10 uM by whole cell patch clamp electrophysiology assay; format: cell-based
[2] = molecular target: T1, Potassium voltage-gated channel subfamily KQT member 2 (Homo sapiens, UniProt O43526); experiment: Activation of human Kv7.2 expressed in CHO cells assessed as increase in current amplitude at 10 uM measured at holding potential of -40 mV by whole cell patch clamp electrophysiology assay relative to control; format: cell-based
Method in brief: (§1)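 CHO cells transiently co-transfected (Lipofectamine 2000, 4 μg total cDNA, EGFP marker) with human channel cDNA in pcDNA3.1, recorded 24 h later. Whole-cell patch clamp at 20–22°C, 3–5 MΩ pipettes, perfused extracellular solution pH 7.4. Held at −80 mV; 3-s ramps −80 to +20 mV ± 10 μM drug. Current at −40 mV with vs without drug expressed as ratio; ≥3 cells from ≥2 transfections, mean ± SEM.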

[3] = tested on: Potassium voltage-gated channel subfamily KQT member 2 (Homo sapiens), O43526 [W236L]; experiment: Activation of human Kv7.2 W236L mutant expressed in CHO cells assessed as channel current amplitude at 10 uM measured at holding potential of -40 mV by whole cell patch clamp electrophysiology assay; format: cell-based; method in brief: as §1
[4] = molecular target: T2, Potassium voltage-gated channel subfamily KQT member 4 (Homo sapiens, UniProt P56696); experiment: Activation of human Kv7.4 expressed in CHO cells assessed as delta V at 10 uM by whole cell patch clamp electrophysiology assay; format: cell-based
T2 sequence (P56696 whole entry): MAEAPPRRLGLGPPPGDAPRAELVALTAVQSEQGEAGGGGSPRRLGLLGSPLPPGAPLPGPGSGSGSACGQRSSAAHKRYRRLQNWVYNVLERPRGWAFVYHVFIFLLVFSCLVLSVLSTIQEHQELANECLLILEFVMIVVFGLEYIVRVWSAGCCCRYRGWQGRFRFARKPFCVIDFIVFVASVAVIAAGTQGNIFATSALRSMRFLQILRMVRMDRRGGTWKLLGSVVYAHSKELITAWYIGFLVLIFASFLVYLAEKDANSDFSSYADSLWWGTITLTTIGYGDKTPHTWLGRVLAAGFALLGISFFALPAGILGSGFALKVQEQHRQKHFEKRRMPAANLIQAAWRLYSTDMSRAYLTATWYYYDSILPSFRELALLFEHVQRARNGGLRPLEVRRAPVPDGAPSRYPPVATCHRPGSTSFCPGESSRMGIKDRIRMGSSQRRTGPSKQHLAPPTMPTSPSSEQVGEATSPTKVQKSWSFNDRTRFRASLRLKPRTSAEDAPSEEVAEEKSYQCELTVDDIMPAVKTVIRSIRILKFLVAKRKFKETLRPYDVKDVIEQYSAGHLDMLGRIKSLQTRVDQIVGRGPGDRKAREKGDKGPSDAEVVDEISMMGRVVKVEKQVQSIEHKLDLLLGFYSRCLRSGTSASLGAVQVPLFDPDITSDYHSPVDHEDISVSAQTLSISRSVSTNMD

[5] = molecular target: Potassium voltage-gated channel subfamily KQT member 5 (Homo sapiens, UniProt Q9NR82); experiment: Activation of human Kv7.5 expressed in CHO cells assessed as increase in channel current amplitude by whole cell patch clamp electrophysiology assay; format: cell-based
[6] = tested on: Potassium voltage-gated channel subfamily KQT member 2 (Homo sapiens), O43526 [F168L]; experiment: Activation of ICA-insensitive human Kv7.2 F168L mutant expressed in CHO cells assessed as increase in channel current amplitude at 10 uM measured at holding potential of -40 mV by whole cell patch clamp electrophysiology assay; format: cell-based; method in brief: as §1
UGT (phase 2 metabolism) = UGT (phase 2 metabolism) (Homo sapiens, UniProt O60656+O75310+O75795+P06133+P0DTE4+P0DTE5+P16662+P19224+P22309+P22310+P35503+P35504+P36537+P54855+Q6UWM9+Q9BY64+Q9HAW7+Q9HAW8+Q9HAW9); experiment: Drug metabolism in human liver S9 fractions assessed as assessed as UGT-mediated phase 2 metabolism at 1 mM preincubated for 5 mins followed by NADPH addition and measured after 60 mins by RP-UHPLC-DAD analysis relative to control; format: ADME, subcellular; conditions: read-out: Drug metabolism
Method in brief: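 Compound (2 μL of 1 mM stock) in 100 mM phosphate buffer pH 7.4 with pooled human liver S9, preincubated 5 min, then NADPH added, 37°C for 60 min. For UGT: 5 mM UDPGA, alamethicin, 1 mM MgCl added; for NAT: 2 mM DTT, sulfamethazine, 4.5 mM acetyl DL-carnitine, 0.1 U/mL carnitine acetyltransferase. Stopped with ice-cold methanol; RP-UHPLC-DAD; % turnover = 100 − (60 min/0 min concentration × 100).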

[7] = molecular target: T1, Potassium voltage-gated channel subfamily KQT member 2; experiment: Activation of human Kv7.2 expressed in CHO cells assessed as increase in maximal channel conductance at 0.03 uM in constant voltage pulses by whole cell patch clamp electrophysiology assay; format: cell-based
Method in brief: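 Transiently transfected CHO cells (human Kv7.2 cDNA in pcDNA3.1, EGFP marker), recorded 24 h post-transfection by whole-cell patch clamp at 20–22°C; extracellular solution in mM 138 NaCl, 2 CaCl₂, 5.4 KCl, 1 MgCl₂, 10 glucose, 10 HEPES, pH 7.4. Constant voltage pulses before and after 0.03 μM compound; conductance/voltage curves fitted to double Boltzmann for V1/2 and maximal conductance.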

[8] = molecular target: T3, Potassium voltage-gated channel subfamily KQT member 1 (Homo sapiens, UniProt P51787); experiment: Activation of human Kv7.1 expressed in CHO cells assessed as channel current amplitude at 10 uM measured at holding potential of +20 mV and -40 mV by whole cell patch clamp electrophysiology assay; format: cell-based
T3 sequence (P51787 whole entry): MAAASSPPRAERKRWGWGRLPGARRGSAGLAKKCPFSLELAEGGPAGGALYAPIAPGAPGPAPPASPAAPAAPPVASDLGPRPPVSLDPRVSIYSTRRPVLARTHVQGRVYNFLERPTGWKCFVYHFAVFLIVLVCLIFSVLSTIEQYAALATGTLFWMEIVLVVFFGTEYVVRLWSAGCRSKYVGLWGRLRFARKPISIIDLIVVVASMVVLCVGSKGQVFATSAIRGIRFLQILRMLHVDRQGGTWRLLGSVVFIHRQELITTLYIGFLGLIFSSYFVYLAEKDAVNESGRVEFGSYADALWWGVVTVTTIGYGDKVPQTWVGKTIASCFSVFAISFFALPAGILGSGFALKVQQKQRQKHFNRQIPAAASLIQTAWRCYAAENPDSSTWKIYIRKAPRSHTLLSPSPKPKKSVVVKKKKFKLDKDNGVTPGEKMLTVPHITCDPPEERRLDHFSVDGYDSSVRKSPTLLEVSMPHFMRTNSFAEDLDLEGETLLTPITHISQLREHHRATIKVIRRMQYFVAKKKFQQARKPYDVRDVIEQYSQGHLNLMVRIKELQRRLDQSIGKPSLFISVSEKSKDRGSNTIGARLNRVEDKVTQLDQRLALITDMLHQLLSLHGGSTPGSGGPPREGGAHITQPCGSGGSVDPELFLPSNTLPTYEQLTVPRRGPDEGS

Chain of Potassium voltage-gated channel subfamily KQT member 5 (Q9NR82 whole entry): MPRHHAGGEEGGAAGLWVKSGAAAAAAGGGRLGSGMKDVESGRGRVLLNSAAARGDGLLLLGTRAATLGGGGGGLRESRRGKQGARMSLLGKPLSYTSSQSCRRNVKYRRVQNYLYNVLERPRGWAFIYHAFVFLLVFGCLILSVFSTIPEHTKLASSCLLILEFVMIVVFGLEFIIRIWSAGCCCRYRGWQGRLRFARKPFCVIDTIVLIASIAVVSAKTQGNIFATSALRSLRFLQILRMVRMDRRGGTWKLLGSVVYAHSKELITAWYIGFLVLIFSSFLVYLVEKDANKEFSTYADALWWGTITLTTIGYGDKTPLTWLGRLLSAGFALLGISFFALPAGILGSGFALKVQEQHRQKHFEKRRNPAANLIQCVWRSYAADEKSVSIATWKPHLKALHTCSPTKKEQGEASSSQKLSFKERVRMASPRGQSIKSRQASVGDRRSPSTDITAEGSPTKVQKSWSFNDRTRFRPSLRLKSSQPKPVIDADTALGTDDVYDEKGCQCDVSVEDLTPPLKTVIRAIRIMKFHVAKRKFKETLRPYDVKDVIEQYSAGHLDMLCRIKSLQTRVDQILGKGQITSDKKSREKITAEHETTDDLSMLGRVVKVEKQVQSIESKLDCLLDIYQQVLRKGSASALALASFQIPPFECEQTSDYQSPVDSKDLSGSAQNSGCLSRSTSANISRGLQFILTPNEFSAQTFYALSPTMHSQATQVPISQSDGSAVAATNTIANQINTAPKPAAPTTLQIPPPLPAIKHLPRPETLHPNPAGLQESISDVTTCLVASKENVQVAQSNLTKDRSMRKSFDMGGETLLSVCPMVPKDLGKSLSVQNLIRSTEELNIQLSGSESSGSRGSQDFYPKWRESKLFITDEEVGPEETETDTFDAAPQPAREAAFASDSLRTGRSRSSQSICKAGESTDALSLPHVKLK
Chain of Potassium voltage-gated channel subfamily KQT member 2 (Homo sapiens), O43526 [W236L] (O43526 whole entry W236L): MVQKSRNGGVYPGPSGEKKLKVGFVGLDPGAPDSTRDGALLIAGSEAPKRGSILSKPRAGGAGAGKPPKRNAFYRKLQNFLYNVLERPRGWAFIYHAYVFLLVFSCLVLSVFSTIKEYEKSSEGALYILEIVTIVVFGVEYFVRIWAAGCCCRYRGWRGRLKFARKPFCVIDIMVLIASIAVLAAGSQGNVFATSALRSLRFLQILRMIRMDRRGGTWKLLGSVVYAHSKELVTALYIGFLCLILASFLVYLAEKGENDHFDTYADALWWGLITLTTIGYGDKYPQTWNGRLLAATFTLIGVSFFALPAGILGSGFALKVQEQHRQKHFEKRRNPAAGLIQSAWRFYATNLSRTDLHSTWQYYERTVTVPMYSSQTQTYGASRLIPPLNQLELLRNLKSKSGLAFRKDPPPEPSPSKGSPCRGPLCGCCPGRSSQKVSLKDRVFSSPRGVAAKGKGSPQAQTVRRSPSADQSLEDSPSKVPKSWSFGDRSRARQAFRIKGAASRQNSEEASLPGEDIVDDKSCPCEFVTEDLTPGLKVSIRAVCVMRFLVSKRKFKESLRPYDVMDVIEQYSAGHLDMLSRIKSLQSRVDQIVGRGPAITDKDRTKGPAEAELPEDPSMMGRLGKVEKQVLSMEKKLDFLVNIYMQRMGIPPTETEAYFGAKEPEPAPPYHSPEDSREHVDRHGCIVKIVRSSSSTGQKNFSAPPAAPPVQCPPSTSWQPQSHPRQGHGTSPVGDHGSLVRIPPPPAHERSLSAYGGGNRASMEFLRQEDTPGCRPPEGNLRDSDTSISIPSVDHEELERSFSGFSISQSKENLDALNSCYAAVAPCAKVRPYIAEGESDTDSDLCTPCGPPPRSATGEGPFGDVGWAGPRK
T1 sequence (O43526 whole entry, the tested form may be a part): as the sequence (O43526 whole entry W236L) above, with L236W counted along it
Chain of Potassium voltage-gated channel subfamily KQT member 2 (Homo sapiens), O43526 [F168L] (O43526 whole entry F168L): as the sequence (O43526 whole entry W236L) above, with F168L, L236W counted along it

What does the source list for `CC(C)(C)CC(=O)Nc1ccc2c(ccn2Cc2ccc(C(F)(F)F)cc2)c1`?
Activity [1]: -20 mV; Activity [2]: Active; Activity [3]: inactive; Activity [4]: -24.43 mV; EC50 [5]: 0.35 µM; Activity [6]: Active; metabolised at 1 h, 1000 µM (UGT (phase 2 metabolism)): 7.42%

What does the source list for `CCOC(=O)Nc1ccc(NCc2ccc(F)cc2)cc1N` [EZOGABINE]?
Activity [1]: -26.8 mV; Activity [7]: inactive; Activity [8]: Not Active; Ratio [2]: 6; Activity [3]: inactive; Activity [4]: -15.19 mV; EC50 [5]: 0.8 µM; Activity [6]: Active; metabolised at 1 h, 1000 µM (UGT (phase 2 metabolism)): 11.4%

What does the source list for `CCCCCCC(=O)Nc1ccc2c(ccn2Cc2ccc(C(F)(F)F)cc2)c1`?
Activity [1]: -25.4 mV; Activity [7]: Active; Activity [8]: Not Active; Activity [2]: Active; Activity [3]: inactive; Activity [4]: -32.85 mV; EC50 [5]: 1.07 µM; Activity [6]: Active
